Columns and labels:
Type in all cases: functional
Meloidogyne incognita [1] = assay: Nematicidal activity against Meloidogyne incognita (root-knot nematode) assessed as cumulative percentage of egg hatching at 25 degC at 2000 umol/L on day 7 (SDW control = 12.63 +/- 3.84%)
In short: (§1)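 Eggs (500 in 1 mL suspension) held on a 1 cm sieve of 35 μm pore, set in the center well of a 24-well plate. About 2 mL of fatty acid solution (final 100, 1000 or 2000 μmol/L) was added, reaching only the sieve bottom. The fatty acid was dissolved in acetone/Tween-80/DMSO medium and diluted with sterile distilled water. SDW and medium served as controls. One treatment per plate, six replicates, parafilm-sealed, 25 °C. Hatched J2s were counted and the solution renewed on days 3, 7, 14 and 21; values are cumulative % hatch as mean ± SE.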

Meloidogyne incognita [2] = assay: Nematicidal activity against Meloidogyne incognita (root-knot nematode) assessed as cumulative percentage of egg hatching at 25 degC at 100 umol/L on day 14 (SDW control = 35.77 +/- 4.48%); in short: as §1
Meloidogyne incognita [3] = assay: Nematicidal activity against Meloidogyne incognita (root-knot nematode) assessed as cumulative percentage of egg hatching at 25 degC at 2000 umol/L on day 14 (SDW control = 35.77 +/- 4.48%); in short: as §1
Meloidogyne incognita [4] = assay: Nematicidal activity against Meloidogyne incognita (root-knot nematode) assessed as cumulative percentage of egg hatching at 25 degC at 1000 umol/L on day 21 (SDW control = 44.87 +/- 3.93%); in short: as §1
Meloidogyne incognita [5] = assay: Nematicidal activity against second-stage juvenile of Meloidogyne incognita (root-knot nematode) assessed as mortality at 25 degC at 1000 umol/L after 24 hr Rvb = 1.47 to 2.51%)
Meloidogyne incognita [6] = assay: Nematicidal activity against Meloidogyne incognita (root-knot nematode) assessed as cumulative percentage of egg hatching at 25 degC at 1000 umol/L on day 7 (SDW control = 12.63 +/- 3.84%); in short: as §1
Meloidogyne incognita [7] = assay: Nematicidal activity against Meloidogyne incognita (root-knot nematode) assessed as cumulative percentage of egg hatching at 25 degC at 1000 umol/L on day 14 (SDW control = 35.77 +/- 4.48%); in short: as §1
Meloidogyne incognita [8] = assay: Nematicidal activity against second-stage juvenile of Meloidogyne incognita (root-knot nematode) assessed as mortality at 25 degC at 2000 umol/L after 12 hr (reference value: 1.79 to 3.30%)
Meloidogyne incognita [9] = assay: Nematicidal activity against second-stage juvenile of Meloidogyne incognita (root-knot nematode) assessed as mortality at 25 degC at 100 umol/L after 12 hr (reference value: 1.79 to 3.30%)
Meloidogyne incognita [10] = assay: Nematicidal activity against Meloidogyne incognita (root-knot nematode) assessed as cumulative percentage of egg hatching at 25 degC at 2000 umol/L on day 21 (SDW control = 44.87 +/- 3.93%); in short: as §1
Meloidogyne incognita [11] = assay: Nematicidal activity against second-stage juvenile of Meloidogyne incognita (root-knot nematode) assessed as mortality at 25 degC at 1000 umol/L after 12 hr (reference value: 1.79 to 3.30%)
Meloidogyne incognita [12] = assay: Nematicidal activity against second-stage juvenile of Meloidogyne incognita (root-knot nematode) assessed as mortality at 25 degC at 2000 umol/L after 24 hr Rvb = 1.47 to 2.51%)
Meloidogyne incognita [13] = assay: Nematicidal activity against Meloidogyne incognita (root-knot nematode) root-knot nematodes assessed as cumulative percentage of egg hatching at 25 degC at 100 umol/L on day 3 (SDW control = 0.57 +/- 0.37%); in short: as §1
Meloidogyne incognita [14] = assay: Nematicidal activity against Meloidogyne incognita (root-knot nematode) assessed as cumulative percentage of egg hatching at 25 degC at 1000 umol/L on day 3 (SDW control = 0.57 +/- 0.37%); in short: as §1
Meloidogyne incognita [15] = assay: Nematicidal activity against Meloidogyne incognita (root-knot nematode) assessed as cumulative percentage of egg hatching at 25 degC at 2000 umol/L on day 3 (SDW control = 0.57 +/- 0.37%); in short: as §1
Meloidogyne incognita [16] = assay: Nematicidal activity against second-stage juvenile of Meloidogyne incognita (root-knot nematode) assessed as mortality at 25 degC at 100 umol/L after 24 hr (reference value: 1.47 to 2.51%)
Meloidogyne incognita [17] = assay: Nematicidal activity against Meloidogyne incognita (root-knot nematode) assessed as cumulative percentage of egg hatching at 25 degC at 100 umol/L on day 7 (SDW control = 12.63 +/- 3.84%); in short: as §1
Meloidogyne incognita [18] = assay: Nematicidal activity against Meloidogyne incognita (root-knot nematode) assessed as cumulative percentage of egg hatching at 25 degC at 100 umol/L on day 21 (SDW control = 44.87 +/- 3.93%); in short: as §1

| Structure (SMILES) | Activity (Meloidogyne incognita [1]) [%] | Activity (Meloidogyne incognita [2]) [%] | Activity (Meloidogyne incognita [3]) [%] | Activity (Meloidogyne incognita [4]) [%] | mortality at 1000 µM (Meloidogyne incognita [5]) [%] | Activity (Meloidogyne incognita [6]) [%] | Activity (Meloidogyne incognita [7]) [%] | mortality at 2000 µM (Meloidogyne incognita [8]) [%] | mortality at 100 µM (Meloidogyne incognita [9]) [%] | Activity (Meloidogyne incognita [10]) [%] | mortality at 1000 µM (Meloidogyne incognita [11]) [%] | mortality at 2000 µM (Meloidogyne incognita [12]) [%] | Activity (Meloidogyne incognita [13]) [%] | Activity (Meloidogyne incognita [14]) [%] | Activity (Meloidogyne incognita [15]) [%] | mortality at 100 µM (Meloidogyne incognita [16]) [%] | Activity (Meloidogyne incognita [17]) [%] | Activity (Meloidogyne incognita [18]) [%] |
| --- | --- | --- | --- | --- | --- | --- | --- | --- | --- | --- | --- | --- | --- | --- | --- | --- | --- | --- |
| CCCCCCCCCCCCCC(=O)O [MYRISTIC ACID] | 1.53 | 18.4 | 12 | 23.97 | 1.57 | 1.47 | 12.93 | 2.11 | 1.31 | 20 | 2.29 | 3.76 | 1.8 | 0.37 | 0.27 | 2.46 | 8.87 | 27.67 |
| CCCCCCCCCC(=O)O [DECANOIC ACID] | 2.07 | 19.57 | 4.8 | 16.4 | 1.63 | 4.77 | 11.5 | 25.2 | 2.01 | 7.1 | 16.9 | 61 | 0.43 | 0.97 | 0.23 | 5.16 | 4.73 | 25.93 |
| CCCCCCCCCCCC(=O)O [DODECANOATE] | 7.57 | 20.1 | 17.47 | 24.17 | 2.46 | 12.7 | 20.37 | 38 | 1.22 | 20.77 | 21.3 | 41.3 | 0.5 | 3.67 | 1.6 | 15.8 | 4.73 | 27.1 |
| CCCCCCCC/C=C\CCCCCCCC(=O)O [OLEIC ACID] | 7.47 | 16.6 | 16.53 | 25.57 | 2.42 | 6.03 | 18.53 | 4.49 | 3.54 | 21.8 | 4.52 | 4.58 | 1.47 | 0.67 | 1.23 | 3.54 | 6.07 | 24.93 |
| CCCCCCCCCCCCCCCC(=O)O [PALMITIC ACID] | 6.63 | 15.07 | 17.23 | 13.4 | 3.03 | 2.8 | 9.53 | 5.44 | 3.33 | 20.17 | 6.71 | 4.91 | 1.13 | 0.23 | 0.7 | 3.36 | 5.73 | 22.3 |
